In ChEMBL document CHEMBL1124949, “4-(1,2,5,6-Tetrahydro-1-alkyl-3-pyridinyl)-2-thiazolamines: a novel class of compounds with central dopamine agonist properties” (J Med Chem, 1990):
Calls of active or inactive are those of the source. The rule behind the calls is not given here.

Key:
D(2) dopamine receptor [1] = target: T1, D(2) dopamine receptor (Rattus norvegicus, UniProt P61169); test: Inhibition of [3H]haloperidol binding for Dopamine receptor D2 in rat striatal membranes.; format: cell membranes, Membrane
T1 sequence (P61169 whole entry): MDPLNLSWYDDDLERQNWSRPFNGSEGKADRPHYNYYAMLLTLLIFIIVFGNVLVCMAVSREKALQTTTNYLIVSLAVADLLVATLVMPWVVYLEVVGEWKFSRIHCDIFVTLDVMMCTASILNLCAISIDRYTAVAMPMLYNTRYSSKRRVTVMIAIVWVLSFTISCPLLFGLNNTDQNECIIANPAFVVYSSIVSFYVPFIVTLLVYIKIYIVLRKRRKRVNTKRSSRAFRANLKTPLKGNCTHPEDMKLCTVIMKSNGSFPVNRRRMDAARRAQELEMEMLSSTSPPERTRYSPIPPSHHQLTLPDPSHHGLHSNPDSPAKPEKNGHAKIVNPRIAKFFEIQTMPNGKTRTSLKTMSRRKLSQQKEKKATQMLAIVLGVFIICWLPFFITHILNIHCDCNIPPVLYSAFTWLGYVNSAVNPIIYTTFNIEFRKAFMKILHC

Rattus norvegicus [2] = test: Percent inhibition of dopamine neuronal firing in substantia nigra of anesthetized rats after (ip) administration at 2.5 mg/kg
Rattus norvegicus [3] = test: Reversal of reserpine-induced depression in rat after subcutaneous administration; format: functional
Outline: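 Rats were pretreated with reserpine 5 mg/kg 24 h before testing, then given drug sc. Locomotor activity was recorded for 30 min starting immediately after dosing.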

Rattus norvegicus [4] = test: Decrease of DOPA formation effected by 30 mg/kg administered intraperitoneally in the striatum of GBL-treated rats; details: at 30 mg/kg
Rattus norvegicus [5] = test: Inhibition of locomotor activity was determined after oral administration in rat; format: functional
Outline: (§1)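 Spontaneous exploratory locomotor activity was scored, with motor coordination (ataxia) checked in the same test. ED50 came from four to six doses, with 5–12 animals per dose.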

D(2) dopamine receptor [6] = target: T1, D(2) dopamine receptor; test: Inhibition of [3H]haloperidol binding for Dopamine receptor D2 in rat striatal membranes. (25% inhibition at 10 e-6 M); format: cell membranes, Membrane
Mus musculus = test: Inhibition of locomotor activity was determined after intraperitoneal administration in mouse; format: functional; details: ip; outline: as §1
D(2) dopamine receptor [7] = target: T1, D(2) dopamine receptor; test: Inhibition of [3H]haloperidol binding for Dopamine receptor D2 in rat striatal membranes. (41% inhibition at 10 e-6 M); format: cell membranes, Membrane
Rattus norvegicus [8] = test: Decrease of DOPA formation effected by 30 mg/kg administered intraperitoneally in the striatum of GBL-treated rats; format: functional; details: ip, route intraperitoneal
Outline: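 Male Long-Evans rats dosed ip 1 h before sacrifice. GBL 750 mg/kg ip given 30 min and NSD 1015 100 mg/kg ip given 25 min before sacrifice. Striatal DOPA measured by HPLC with electrochemical detection. Decrease in DOPA formation at 30 mg/kg ip, n = 4 or 5.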

D(2) dopamine receptor [9] = target: T1, D(2) dopamine receptor; test: Inhibition of [3H]haloperidol binding for Dopamine receptor D2 in rat striatal membranes. (15% inhibition at 10 e-6 M); format: cell membranes, Membrane
D(2) dopamine receptor [10] = target: T1, D(2) dopamine receptor; test: Inhibition of [3H]N-propylnorapomorphine binding to Dopamine receptor D2 of rat striatal membranes; format: cell membranes, Membrane
Rattus norvegicus [11] = test: Percent inhibition of dopamine neuronal firing in substantia nigra of anesthetized rats after (ip) administration at 2.5 mg/kg; format: functional
Rattus norvegicus [12] = test: Percent of animals showing stereotyped behavior in rats at 3 mg/kg; format: functional
Rattus norvegicus [13] = test: Inhibition of locomotor activity was determined after oral administration at a dose of 1 mg/kg in rat; format: functional
D(1A) dopamine receptor = D(1A) dopamine receptor (Rattus norvegicus, UniProt P18901); test: Inhibition of binding of [3H]SCH-23390 to Dopamine receptor D1 was determined
D(1A) dopamine receptor, sequence (P18901 whole entry): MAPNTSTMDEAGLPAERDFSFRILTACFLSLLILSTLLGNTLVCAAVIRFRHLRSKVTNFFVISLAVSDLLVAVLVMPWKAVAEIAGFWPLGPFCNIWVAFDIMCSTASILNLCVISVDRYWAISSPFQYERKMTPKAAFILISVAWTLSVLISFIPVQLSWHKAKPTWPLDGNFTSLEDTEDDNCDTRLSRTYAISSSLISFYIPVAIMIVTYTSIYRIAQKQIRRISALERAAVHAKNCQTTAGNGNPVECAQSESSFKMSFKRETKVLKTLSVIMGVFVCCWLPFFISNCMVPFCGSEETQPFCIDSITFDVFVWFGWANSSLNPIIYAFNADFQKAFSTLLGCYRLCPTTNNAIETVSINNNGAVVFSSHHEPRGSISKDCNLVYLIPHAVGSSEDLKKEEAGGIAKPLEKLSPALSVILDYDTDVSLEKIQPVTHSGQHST
Outline: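 D1 binding was displaced from [3H]SCH23390. IC50 was fitted by nonlinear regression from four or five concentrations.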

Rattus norvegicus [14] = test: Reversal of 6-hydroxydopamine induced depression in lesioned rats after dosing for a period of 30 minutes; format: functional; details: 0.5 h
Outline: (§2)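 Rats received 6-OHDA 200 μg icv plus pargyline 50 mg/kg ip and desmethylimipramine 25 mg/kg ip at least 1 month earlier, giving about 90% brain DA depletion. Drug was given sc and locomotion recorded for 30 min from dosing. ED200 is the dose doubling activity versus unlesioned controls, estimated from three or four doses with six animals per dose.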

Rattus norvegicus [15] = test: Inhibition of locomotor activity was determined after (sc) administration in rat (40% inhibition was determined at 3 mg/kg); format: functional, organism-based; design: dose 3 mg/kg
D(2) dopamine receptor [16] = target: T1, D(2) dopamine receptor; test: Inhibition of [3H]haloperidol binding for Dopamine receptor D2 in rat striatal membranes. (36%inhibition at 10 e-6 M); format: cell membranes, Membrane
Rattus norvegicus [17] = test: Percent of animals showing stereotyped behavior in rats at the dose 0.3 mg/kg; format: functional
D(2) dopamine receptor [18] = target: T1, D(2) dopamine receptor; test: Inhibition of [3H]haloperidol binding for Dopamine receptor D2 in rat striatal membranes. (2% inhibition at 10 e-6 M); format: cell membranes, Membrane
Rattus norvegicus [19] = test: Reversal of 6-hydroxydopamine induced depression in lesioned rats was determined after dosing for a period of 30 minutes; format: functional; details: 0.5 h; outline: as §2
Rattus norvegicus [20] = test: Percent of rats showing stereotyped behavior at the dose at 3 mg/kg dose level; format: functional
Rattus norvegicus [21] = test: Inhibition of locomotor activity was determined after oral administration in rat(50% inhibition at 3 mg/kg); format: functional
[22] = Rattus norvegicus, sc, read-out: ED50

`CN1CCC=C(c2csc(N)n2)C1.Cl.Cl` gave an IC50 (D(2) dopamine receptor [1]) of 1040 nM, an inhibition (Rattus norvegicus [2]) of 100% and an ED50 (Rattus norvegicus [3]; [22]) of over 30 mg/kg. The inhibition (Rattus norvegicus [4]) was 100% and the ED50 (Rattus norvegicus [5]) was “inactive”.
Molecule `CCCCN1CCC=C(c2csc(NC)n2)C1.Cl.Cl` has an IC50 (D(2) dopamine receptor [6]) of over 1000 nM, an ED50 (Rattus norvegicus [5]) of 16.7 mg/kg and an ED50 (Mus musculus) of 4.4 mg/kg.
Molecule `CCCN1CCC=C(c2csc(C)n2)C1.Cl.Cl` has an IC50 (D(2) dopamine receptor [7]) of over 1000 nM and an ED50 (Mus musculus) of over 30 mg/kg.
Molecule `CCCN1CCCC(c2csc(N)n2)C1.Cl.Cl` (stereo unspecified) has an ED50 (Rattus norvegicus [5]) of 18.9 mg/kg, an inhibition in vivo at 30 mg/kg (Rattus norvegicus [8]) of 55% and an IC50 (D(2) dopamine receptor [9]) of over 1000 nM.
`CCCCN1CCC=C(c2csc(N)n2)C1.Cl.Cl` showed an IC50 (D(2) dopamine receptor [10]) of 3980 nM, an IC50 (D(2) dopamine receptor [1]) of 2120 nM and an ED50 (Rattus norvegicus [3]; [22]) of over 30 mg/kg. It also gave an inhibition in vivo at 2.5 mg/kg (Rattus norvegicus [11]) of 0%, an ED50 (Rattus norvegicus [5]) of 5.4 mg/kg and an inhibition in vivo at 30 mg/kg (Rattus norvegicus [8]) of 0%.
`Br.Br.CCCCCN1CCC=C(c2csc(N)n2)C1` gave an IC50 (D(2) dopamine receptor [10]) of 6400 nM, an IC50 (D(2) dopamine receptor [1]) of 1850 nM and an ED50 (Rattus norvegicus [3]; [22]) of over 30 mg/kg. The ED50 (Rattus norvegicus [5]) was 15.6 mg/kg, the inhibition in vivo at 30 mg/kg (Rattus norvegicus [8]) was 0% and the ED50 (Mus musculus) was 4.1 mg/kg.
`C=CCN1CCC=C(c2csc(N)n2)C1` was tested, and the Animals (Rattus norvegicus [12]) was 100%, the IC50 (D(2) dopamine receptor [10]) was 257 nM and the IC50 (D(2) dopamine receptor [1]) was 440 nM. It also gave an ED50 (Rattus norvegicus [3]; [22]) of 8.7 mg/kg, an inhibition in vivo at 1 mg/kg (Rattus norvegicus [13]) of 30% and an IC50 (D(1A) dopamine receptor) of over 50000 nM. The inhibition in vivo at 2.5 mg/kg (Rattus norvegicus [11]) was 100%, the inhibition in vivo at 30 mg/kg (Rattus norvegicus [8]) was 100% and the ED200 (Rattus norvegicus [14]) was 0.3 mg/kg. For the same molecule, the ED50 (Mus musculus) was 2.8 mg/kg.
With `CCCN1CCCC(c2cccc(O)c2)C1` (stereo unspecified) [listing 1 of 2 here] the ED50 (Rattus norvegicus [15]) was “inactive”.
`CCCCCCN1CCC=C(c2csc(N)n2)C1.Cl.Cl` gave an IC50 (D(2) dopamine receptor [10]) of 5330 nM, an ED50 (Rattus norvegicus [3]; [22]) of over 30 mg/kg and an IC50 (D(2) dopamine receptor [16]) of over 1000 nM.
With `CN1CCc2cccc3c2[C@H]1Cc1ccc(O)c(O)c1-3` [APOMORPHINE] the ED50 (Rattus norvegicus [3]; [22]) was 0.1 mg/kg and the Animals (Rattus norvegicus [17]) was 100%.
With `CCCN1CCC=C(c2cnc(N)s2)C1` the IC50 (D(2) dopamine receptor [18]) was over 1000 nM and the ED50 (Mus musculus) was 19.1 mg/kg.
`Cl.Cl.Nc1nc(C2=CCCN(CCc3ccccc3)C2)cs1` showed an IC50 (D(2) dopamine receptor [10]) of 911 nM, an IC50 (D(2) dopamine receptor [1]) of 1080 nM and an ED50 (Rattus norvegicus [3]; [22]) of 5.8 mg/kg. The ED50 (Rattus norvegicus [5]) was 33.6 mg/kg.
`CCCCCCCN1CCC=C(c2csc(N)n2)C1.Cl.Cl` was tested, and the IC50 (D(2) dopamine receptor [10]) was 5130 nM, the IC50 (D(2) dopamine receptor [1]) was 2170 nM and the ED50 (Rattus norvegicus [3]; [22]) was over 30 mg/kg. For the same molecule, the ED50 (Rattus norvegicus [5]) was over 30 mg/kg.
Work on `CCCN1CCC=C(c2csc(NC)n2)C1` yielded an IC50 (D(2) dopamine receptor [6]) of over 1000 nM and an IC50 (D(2) dopamine receptor [10]) of over 10000 nM.
`CCCN1CCC=C(c2csc(N)n2)C1` showed an ED200 (Rattus norvegicus [19]) of 0.4 mg/kg, an IC50 (D(2) dopamine receptor [10]) of 596 nM and an Animals (Rattus norvegicus [20]) of 100%. It also gave an IC50 (D(2) dopamine receptor [1]) of 958 nM, an ED50 (Rattus norvegicus [3]; [22]) of over 30 mg/kg and an ED50 at 3 mg/kg (Rattus norvegicus [21]) of 3 mg/kg. For the same molecule, the IC50 (D(1A) dopamine receptor) was over 50000 nM, the inhibition in vivo at 2.5 mg/kg (Rattus norvegicus [11]) was 100% and the inhibition in vivo at 30 mg/kg (Rattus norvegicus [8]) was 100%.
In the case of `CCCN1CCCC(c2cccc(O)c2)C1` (racemic), the ED50 (Rattus norvegicus [3]; [22]) is reported as 30 mg/kg and the ED50 (Rattus norvegicus [5]) is reported as 3 mg/kg.
`CCCN1CCCC(c2cccc(O)c2)C1` (stereo unspecified) [listing 2 of 2 here] was tested, and the ED50 (Rattus norvegicus [3]) was 30 mg/kg.
`CCN1CCC=C(c2csc(N)n2)C1` was tested, and the IC50 (D(2) dopamine receptor [10]) was 411 nM, the IC50 (D(2) dopamine receptor [1]) was 945 nM and the inhibition (Rattus norvegicus [2]) was 96%. For the same molecule, the ED50 (Rattus norvegicus [3]; [22]) was over 30 mg/kg, the inhibition (Rattus norvegicus [4]) was 92% and the ED50 (Rattus norvegicus [5]) was “inactive”.
